Among the data in ChEMBL document CHEMBL1124837, “5-Hydroxytryptamine (5-HT3) receptor antagonists. 1. Indazole and indolizine-3-carboxylic acid derivatives” (J Med Chem, 1990) are ID50 values, retold here.

The target of this experiment is Serotonin 3 (5-HT3) receptor (Rattus norvegicus) (UniProt P35563+Q9JJ16). Briefly: Inhibition of 5-HT evoked reflex bradycardia in rat. The experiment is classed as functional, organism-based. A digest of the protocol: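 Anesthetized rats (260–290 g; urethane 1.25 g/kg ip) with blood pressure and heart rate recorded. A submaximal 5-HT dose (6 μg/kg iv) was given repeatedly and heart-rate changes were quantified. Test agents were given iv before 5-HT. ID50 is the dose cutting the 5-HT-evoked response to 50% of control.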
Compound `CCn1nc(C(=O)NC2CC3CCCC(C2)N3C)c2ccccc21` (stereo not drawn) returned an ID50 of 0.6 µg/kg.

Compound `Cc1nccn1CC1CCc2c(c3ccccc3n2C)C1=O` (stereo not drawn) came in with an ID50 of 3.6 µg/kg.

`CN1C2CCC1CC(NC(=O)c1ccc3ccccn13)C2` (stereo not drawn) yielded an ID50 above 10 µg/kg.

With `CN1C2CCC1CC(OC(=O)c1[nH]nc3ccccc13)C2` (stereo not drawn), the ID50 stood at 5.3 µg/kg.

The compound `CN1C2CCCC1CC(NC(=O)c1[nH]nc3ccc(Cl)cc13)C2` (stereo not drawn) had an ID50 of 12.4 µg/kg.

`CCc1nc(C(=O)NC2CC3CCCC(C2)N3C)c2ccccn12` (stereo not drawn) yielded an ID50 of 0.5 µg/kg.

`CN1C2CCCC1CC(NC(=O)c1[nH]nc3ccccc13)C2` (stereo not drawn) gave an ID50 of 1.1 µg/kg.

On to `CN1C2CCCC1CC(NC(=O)c1[nH]nc3ccc(F)cc13)C2` (stereo not drawn), for which the ID50 was determined as 1 µg/kg.

The compound `CN1C2CCCC1CC(NC(=O)c1nn(C)c3ccccc13)C2` (stereo not drawn) showed an ID50 of 2 µg/kg.

`CN1[C@@H]2CC[C@H]1C[C@@H](OC(=O)c1c[nH]c3ccccc13)C2` returned an ID50 of 1.4 µg/kg.

Regarding `Cc1cc(C(=O)NC2CC3CCC(C2)N3C)n2ccccc12` (stereo not drawn), the ID50 came to 1.6 µg/kg.

As for `CCc1nc(C(=O)NC2CC3CCC(C2)N3C)c2ccccn12` (stereo not drawn), the ID50 was 1 µg/kg.

With `CN1C2CCCC1CC(NC(=O)c1cn(C)c3ccccc13)C2` (stereo not drawn), the ID50 turned out to be 6.8 µg/kg.

Compound `CN1C2CCC1CC(NC(=O)c1n[nH]c3ccccc13)C2` (stereo not drawn) had an ID50 of 1.2 µg/kg.

`CN1C2CCCC1CC(NC(=O)c1c3ccccc3nn1C)C2` (stereo not drawn) returned an ID50 above 100 µg/kg.

The compound `CCc1cc(C(=O)NC2CC3CCC(C2)N3C)n2ccccc12` (stereo not drawn) registered an ID50 of 1 µg/kg.

Regarding `CN1C2CCC1CC(OC(=O)c1nn(C)c3ccccc13)C2` (stereo not drawn), the ID50 is 1.4 µg/kg.

The compound `CN1C2CCC1CC(NC(=O)c1cc(-c3ccccc3)c3ccccn13)C2` (stereo not drawn) registered an ID50 of 4.7 µg/kg.
